For data set [1], the target named is Translocator protein (Rattus norvegicus, UniProt P16257). Nature of the data set: Displacement of [11C]-PK-11195 from TPSO in Sprague-Dawley rat brain homogenate after 30 mins by gamma counting. In kind it is tissue-based.
A short description of data set [2]: Lipophilicity, log D of the compound in octanol-phosphate buffer at pH 7.4 by shake flask method. In kind it is physicochemical. In a few lines:
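Radioligand (~200000 cpm) shaken with n-octanol (3.0 g) and 0.1 M sodium phosphate buffer pH 7.4 (3.0 g). Vortexed 3 min at room temperature, centrifuged 3500 rpm for 5 min. Phases weighed and counted; organic layer repartitioned until consistent. LogD = log of the cpm/g octanol to cpm/g buffer ratio. Triplicate.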

In data set [3] the test system is Lung. Description: Drug uptake in Sprague-Dawley rat lung at 0.18 nmol, iv up to 30 mins by PET scanning. The data set is classed as ADME, organism-based. To be noted: in vivo, 0.5 h. In a few lines:
(§1)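 Male Sprague-Dawley rats (6–8 weeks old), isoflurane-anesthetized, prone. ROIs on lung, heart, kidney, liver, small intestine and cardiac blood pool. Uptake decay-corrected to injection time and expressed as SUV (body-weight normalized). n = 4, mean ± SD.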

For data set [4], the system named is Kidney. Description: Drug uptake in Sprague-Dawley rat kidney at 0.18 nmol, iv after 27.5 mins by PET scanning. To be noted: in vivo. In kind it is ADME, organism-based. In a few lines: as §1
Data set [5] concerns Kidney. Nature of the data set: Drug uptake in Sprague-Dawley rat kidney at 0.18 nmol, iv pretreated with unlabeled (R)-PK11195 by PET scanning. The data set is classed as ADME, organism-based. To be noted: in vivo. In a few lines: as §1
In data set [6] the test system is Blood. Nature of the data set: Drug uptake in Sprague-Dawley rat cardiac blood pool at 0.18 nmol, iv after 2 mins by PET scanning. In kind it is ADME, organism-based. To be noted: in vivo. In a few lines:
(§2)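 Isoflurane-anesthetized male Sprague-Dawley rats lay prone and received an iv bolus of [11C]radioligand in 200 μL. 3D list-mode emission scans ran 30 min from injection. Regions of interest were drawn on the organs and cardiac blood pool. Uptake was decay-corrected to injection time and expressed as SUV (normalized to injected radioactivity and body weight). Values are mean of n = 4.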

Data set [7] relates to Liver. Nature of the data set: Drug uptake in Sprague-Dawley rat liver at 0.18 nmol, iv pretreated with unlabeled (R)-PK11195 measured after 27.5 mins by PET scanning relative to control. The data set is classed as ADME, organism-based. To be noted: in vivo. In a few lines: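 Male Sprague-Dawley rats, 6-8 weeks old, under isoflurane, prone. An unlabeled TSPO blocking ligand (3.0 mg/kg) was injected 1 min before the iv radioligand (16-18 MBq/200 μL). A liver ROI was decay-corrected and expressed as SUV normalized to injected activity and body weight. The 27.5-min value was compared with unblocked controls; n = 4.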

The test system of data set [8] is Heart. Nature of the data set: Drug uptake in Sprague-Dawley rat heart at 0.18 nmol, iv up to 30 mins by PET scanning. The data set is classed as ADME, organism-based. To be noted: in vivo, 0.5 h. In a few lines: as §2
Data set [9] relates to Heart. Description: Drug uptake in Sprague-Dawley rat heart at 0.18 nmol, iv pretreated with unlabeled AC-5216 by PET scanning. In kind it is ADME, organism-based. To be noted: in vivo. In a few lines: (§3)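 Isoflurane-anesthetized Sprague-Dawley rats underwent 30-min PET after iv [11C]radioligand, with unlabeled blocker given iv 1 min before tracer. Blockers were (R)-PK11195 at 3.0 mg/kg or AC-5216 at 1.0 mg/kg in 300 μL saline with 10% ethanol and 5% polysorbate 80. Regional uptake was decay-corrected SUV (n = 4).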

The subject of data set [10] is Kidney. Description: Drug uptake in Sprague-Dawley rat kidney at 0.18 nmol, iv up to 30 mins by PET scanning. The data set is classed as ADME, organism-based. To be noted: in vivo, 0.5 h. In a few lines:
as §1

Data set [11] concerns Liver. Nature of the data set: Drug uptake in Sprague-Dawley rat liver at 0.18 nmol, iv after 27.5 mins by PET scanning. In kind it is ADME, organism-based. To be noted: in vivo. In a few lines:
as §1

For data set [12], the system named is Lung. Description: Drug uptake in Sprague-Dawley rat lung at 0.18 nmol, iv pretreated with unlabeled AC-5216 by PET scanning. The data set is classed as ADME, organism-based. To be noted: in vivo. In a few lines: as §1
The subject of data set [13] is Heart. Nature of the data set: Drug uptake in Sprague-Dawley rat heart at 0.18 nmol, iv pretreated with unlabeled (R)-PK11195 by PET scanning. To be noted: in vivo. The data set is classed as ADME, organism-based. In a few lines:
as §3

In data set [14] the test system is Heart. Description: Drug uptake in Sprague-Dawley rat heart at 0.18 nmol, iv after 2 mins by PET scanning. In kind it is ADME, organism-based. To be noted: in vivo. In a few lines:
as §2

Data set [15] relates to Lung. Description: Drug uptake in Sprague-Dawley rat lung at 0.18 nmol, iv pretreated with unlabeled (R)-PK11195 by PET scanning. In kind it is ADME, organism-based. To be noted: in vivo. In a few lines: as §1
Data set [16] deals with Blood. Nature of the data set: Drug uptake in Sprague-Dawley rat cardiac blood pool at 0.18 nmol, iv up to 30 mins by PET scanning. In kind it is ADME, organism-based. To be noted: in vivo, 0.5 h. In a few lines:
as §2

Data set [17] deals with Liver. Nature of the data set: Drug uptake in Sprague-Dawley rat liver at 0.18 nmol, iv pretreated unlabeled AC-5216 measured after 27.5 mins by PET scanning relative to control. The data set is classed as ADME, organism-based. To be noted: in vivo. In a few lines: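 Male Sprague-Dawley rats, 6-8 weeks, isoflurane-anesthetized. A blocking TSPO ligand (1.0 mg/kg, in 300 μL saline with 10% ethanol and 5% polysorbate 80) was injected 1 min before iv radioligand (16-18 MBq/200 μL). Liver ROI as decay-corrected SUV (injected activity, body weight), 27.5-min value versus controls; n = 4.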

The test system of data set [18] is Kidney. Description: Drug uptake in Sprague-Dawley rat kidney at 0.18 nmol, iv after 2 mins by PET scanning. In kind it is ADME, organism-based. To be noted: in vivo. In a few lines:
as §1

Data set [19] deals with Lung. Description: Drug uptake in Sprague-Dawley rat lung at 0.18 nmol, iv after 27.5 mins by PET scanning. In kind it is ADME, organism-based. To be noted: in vivo. In a few lines:
as §1

Data set [20] deals with Kidney. Nature of the data set: Drug uptake in Sprague-Dawley rat kidney at 0.18 nmol, iv pretreated with unlabeled AC-5216 by PET scanning. To be noted: in vivo. In kind it is ADME, organism-based. In a few lines:
as §1

Data set [21] has as its system Heart. Description: Drug uptake in Sprague-Dawley rat heart at 0.18 nmol, iv after 27.5 mins by PET scanning. In kind it is ADME, organism-based. To be noted: in vivo. In a few lines:
as §2

Data set [22] concerns Liver. Description: Drug uptake in Sprague-Dawley rat liver at 0.18 nmol, iv after 2 mins by PET scanning. To be noted: in vivo. The data set is classed as ADME, organism-based. In a few lines:
as §1

The subject of data set [23] is Blood. Description: Drug uptake in Sprague-Dawley rat cardiac blood pool at 0.18 nmol, iv after 27.5 mins by PET scanning. In kind it is ADME, organism-based. To be noted: in vivo. In a few lines: as §2
The subject of data set [24] is Liver. Nature of the data set: Drug uptake in Sprague-Dawley rat liver at 0.18 nmol, iv up to 30 mins by PET scanning. The data set is classed as ADME, organism-based. To be noted: in vivo, 0.5 h. In a few lines: as §1
Data set [25] relates to Lung. Nature of the data set: Drug uptake in Sprague-Dawley rat lung at 0.18 nmol, iv after 2 mins by PET scanning. The data set is classed as ADME, organism-based. To be noted: in vivo. In a few lines: as §1
In data set [26] the test system is Intestine. Nature of the data set: Drug uptake in Sprague-Dawley rat small intestine at 0.18 nmol, iv up to 30 mins by PET scanning. The data set is classed as ADME, organism-based. To be noted: in vivo, 0.5 h. In a few lines: as §1

SMILES strings stand for the structures.

Sequence of Translocator protein (P16257 whole entry, looked up): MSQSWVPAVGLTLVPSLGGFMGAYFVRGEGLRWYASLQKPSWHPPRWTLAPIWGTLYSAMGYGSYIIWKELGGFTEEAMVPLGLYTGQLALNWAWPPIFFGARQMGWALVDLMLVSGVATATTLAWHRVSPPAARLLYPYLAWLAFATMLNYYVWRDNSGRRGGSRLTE

The molecule `CN(Cc1cccnc1)C(=O)Cn1c(=O)n(C)c2cnc(-c3ccccc3)nc21` showed a Ki in [1] of 40 nM. The molecule further gave a logD in data set [2] of 1.81.
As to `CCN(Cc1cccnc1)C(=O)Cn1c(=O)n([11CH3])c2cnc(-c3ccccc3)nc21`, the Drug uptake entry in data set [3] is “Active”; in data set [5], “Not Active”; in [8], “Active”; in data set [9], “Not Active”; in data set [10], “Active”; in data set [12], “Not Active”. For the same molecule, the Drug uptake entry is on record as “Not Active” in data set [13]; “Not Active” in data set [15]; “Active” in [16]; “Not Active” in data set [20]; “Active” in [24]; “Active” in data set [26]. Moreover, the SUV in data set [4] was 1; in data set [6], 3; in [11], 0.5; in data set [14], 4.6; in data set [18] it was 3.3; in data set [19], 0.5. For the same molecule, the SUV was found to be 0.9 in data set [21], 1.6 in data set [22], 0.4 in [23] and 3.4 in [25]. Also, the “fold change (FC)” value in [7] and in data set [17] was 1.5 throughout.

What is called Ki is the equilibrium dissociation constant of an inhibitor or competing ligand from its target. The term logD denotes the decadic logarithm of the distribution of all forms, ionised or not, between an organic phase and buffer at a given pH. Higher therefore signals higher lipophilicity.

The record behind these values is ChEMBL document CHEMBL2203116, “Synthesis and evaluation of novel carbon-11 labeled oxopurine analogues for positron emission tomography imaging of translocator protein (18 kDa) in peripheral organs” (J Med Chem, 2011).
